An excerpt weighted towards active compounds, which were near 5.3% of everything screened.
T cruzi repl: T. cruzi replication inhibition | T. cruzi beta-gal in NIH3T3, luminescence, 90 h | inhibition, % (test concentration not listed) | 300,000 compounds, 1.4% hits | AID 1885;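 active = mean inhibition across valid replicates above about 55%, limit read from the data; inconclusive = mean below that limit but half or more replicates reach it; inactive = mean below it, under half of replicates reach it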;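 note: signal also drops with host cell toxicity which is not excluded here; 0% = plate median of DMSO wells and 100% = zero luminescence signal; higher percent means less beta-gal luminescence so fewer parasites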
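assay system = mouse NIH/3T3 fibroblasts infected with β-gal-expressing T. cruzi Tulahuen C4 | input = 5,000 NIH/3T3 host cells per well | buffer or medium = DMEM plus 2% FBS | timing = 3 h host attachment, then at least 90 h co-culture | measured by = GalScreen luminescence, 60 min | evaluation = luminescence reflecting intracellular parasite burden, expressed as percent inhibition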
Calb FLC: affects C. albicans growth with fluconazole | C. albicans CaCi-2 + fluconazole, Alamar Blue growth, 48 h | growth inhibition, % (no concentration beside the values) | AID 1979 | 300,000 compounds, 0.57% hits;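 active = growth inhibition above about 58% in most replicates, limit read from the data, passing the limit was not always enough; inconclusive = exactly half the replicates above a set limit; inactive = most replicates below a set limit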;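 note: all wells also contain fluconazole at 8 µg/ml as a sub-toxic cotreatment; 0% = median of DMSO wells and 100% = median of geldanamycin control wells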
NLRP3 yeast inh: NALP3 inhibition in yeast. Yeast reconstituted NLRP3/ASC/caspase-1, beta-gal luminescence, 24 h. inhibition, % at 10 µM. 330,000 compounds, 0.39% hits;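 active = inhibition of 50% or more; inactive = inhibition below 50%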;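 note: plate controls were induced DMSO wells for no effect and uninduced yeast grown without galactose for full effect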
Beta apoptosis: beta cell apoptosis inhibition. INS-1E cytokine-induced death, ATP luminescence, 48 h; percent of positive-control rescue, neutral wells zero. protection from apoptosis, % (test concentration not listed). 300,000 compounds, 0.8% hits;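 active = Every replicate reaches about 75%, or at least half do and their mean reaches it too, limit read from the data; inconclusive = At least half of replicates reach the limit but their mean does not; inactive = Under half of replicates reach the limit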;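 note: 0% = cytokine-treated negative control wells and 100% = positive control rescue; higher means more ATP so stronger rescue from cytokine killing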
CSC inhib: cancer stem cell inhibition | cancer stem cell-like cells viability, luminescence | inhibition, % at 7.5 µM | 300,000 compounds, 1.1% hits | AID 2717; in the data active = inhibition above about 75%; inconclusive = no clear call, values can overlap the other calls; tested in HMLE shEcad cells
Mdm2 MdmX PPI: inhibitors of human Mdm2/MdmX interaction. SaOS-2 split-luciferase Mdm2/MdmX complementation, luminescence. inhibition, % at 8 µM. AID 485346. 330,000 compounds, 3% hits. O15151+Q00987;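 active = inhibition of at least 50% at 8 µM in the primary screen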
Target sequence (O15151 whole entry, looked up): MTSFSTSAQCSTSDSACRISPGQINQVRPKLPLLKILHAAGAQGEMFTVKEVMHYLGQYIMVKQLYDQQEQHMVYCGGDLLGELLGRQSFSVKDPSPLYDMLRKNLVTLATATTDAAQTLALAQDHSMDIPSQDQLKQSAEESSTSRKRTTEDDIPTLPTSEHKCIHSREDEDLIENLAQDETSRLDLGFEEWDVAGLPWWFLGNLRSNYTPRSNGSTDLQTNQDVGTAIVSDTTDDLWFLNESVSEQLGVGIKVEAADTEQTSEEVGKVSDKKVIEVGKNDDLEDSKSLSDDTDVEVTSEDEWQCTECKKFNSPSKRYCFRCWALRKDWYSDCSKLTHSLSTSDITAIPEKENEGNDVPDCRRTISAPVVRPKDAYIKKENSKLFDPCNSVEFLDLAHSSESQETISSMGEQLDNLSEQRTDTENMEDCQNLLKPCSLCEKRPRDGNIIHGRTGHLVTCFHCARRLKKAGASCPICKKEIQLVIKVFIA
Target sequence (Q00987 whole entry, looked up): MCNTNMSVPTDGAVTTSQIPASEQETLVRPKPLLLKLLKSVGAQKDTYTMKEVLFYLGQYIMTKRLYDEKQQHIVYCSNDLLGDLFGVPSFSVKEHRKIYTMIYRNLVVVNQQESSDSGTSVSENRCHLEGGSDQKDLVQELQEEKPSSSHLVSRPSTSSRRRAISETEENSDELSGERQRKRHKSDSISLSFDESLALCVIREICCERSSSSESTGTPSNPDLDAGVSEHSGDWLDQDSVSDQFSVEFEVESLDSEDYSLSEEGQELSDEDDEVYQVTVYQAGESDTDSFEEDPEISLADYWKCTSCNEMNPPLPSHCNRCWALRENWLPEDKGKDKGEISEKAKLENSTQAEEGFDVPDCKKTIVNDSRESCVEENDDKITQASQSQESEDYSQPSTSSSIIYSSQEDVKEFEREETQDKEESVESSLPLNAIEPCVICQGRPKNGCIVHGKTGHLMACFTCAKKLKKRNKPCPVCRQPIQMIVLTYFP
The depositor's hits bear a star.

Screening CCOc1ccc(-c2nnc(-c3cccnc3)o2)cc1OCC returned T cruzi repl 5, Calb FLC -3, NLRP3 yeast inh 1, Beta apoptosis -4 and Mdm2 MdmX PPI -22.
Screening Oc1ccc(Nc2nc(-c3ccccc3F)nc3ccccc23)cc1 returned T cruzi repl 10, Calb FLC 6, NLRP3 yeast inh 13, Beta apoptosis -3, CSC inhib 2 and Mdm2 MdmX PPI 21.
Screening Cc1ccccc1-c1nc(CN2CCCC(C(=O)NCCCN3CCOCC3)C2)c(C)o1 (stereo not given) returned T cruzi repl 66*, Calb FLC inconclusive, NLRP3 yeast inh 11, Beta apoptosis 1, CSC inhib -3 and Mdm2 MdmX PPI 23.
For CCCCC[n+]1ccn(C2=C([O-])c3ccccc3C(=O)/C2=N\S(=O)(=O)c2ccccc2)c1 the results were T cruzi repl 1, Calb FLC 2, NLRP3 yeast inh 15, Beta apoptosis 90*, CSC inhib -10 and Mdm2 MdmX PPI 18.
Cc1cc(Cl)ccc1OCc1cn2cccnc2n1 was read as T cruzi repl -11, Calb FLC 61*, NLRP3 yeast inh 12, Beta apoptosis 2, CSC inhib -16 and Mdm2 MdmX PPI -77.
For CC(C)C(C(=O)Nc1ccncc1)c1ccc(Cl)cc1 (stereo not given) the results were T cruzi repl 27, Calb FLC 16, NLRP3 yeast inh 20, Beta apoptosis -6, CSC inhib 9 and Mdm2 MdmX PPI 39.
For CC(C)(C)c1cc(C(=O)NCCN2CCCC2)cc(C(C)(C)C)c1 the results were T cruzi repl 71*, Calb FLC 2, NLRP3 yeast inh 16, Beta apoptosis 6, CSC inhib -3 and Mdm2 MdmX PPI 25.
For O=C(Cn1c(C(=O)N2CCN(C3CCCCC3)CC2)cc2sccc21)c1ccccc1 the results were T cruzi repl 76*, Calb FLC -13, NLRP3 yeast inh 12, Beta apoptosis 8, CSC inhib 21 and Mdm2 MdmX PPI 22.
For Cc1nn(CCCC(=O)Nc2cc(Oc3ccc(F)cc3)cc([N+](=O)[O-])c2)c(C)c1[N+](=O)[O-] the results were T cruzi repl 47, Calb FLC 14, NLRP3 yeast inh 11, Beta apoptosis 7, CSC inhib 47 and Mdm2 MdmX PPI 44.
Screening COc1ccc(CN(C)CC(=O)c2c(N)n(Cc3ccccc3)c(=O)n(C)c2=O)c(OC)c1 returned T cruzi repl 59*, Calb FLC -1, NLRP3 yeast inh 0, Beta apoptosis -3, CSC inhib -2 and Mdm2 MdmX PPI 21.
NC(=O)Nc1cccc2ccccc12 was read as T cruzi repl -18, Calb FLC 25, NLRP3 yeast inh 5, Beta apoptosis -5 and Mdm2 MdmX PPI 17.
Screening COC(=O)[C@H]1[C@H]2C[C@@H]3c4[nH]c5cc(OC)ccc5c4CCN3C[C@H]2C[C@@H](OC(=O)c2ccc(N)cc2)[C@@H]1OC returned T cruzi repl 58*, Calb FLC 3, NLRP3 yeast inh 3, Beta apoptosis 6, CSC inhib -5 and Mdm2 MdmX PPI 14.
Screening COc1ccc(C(=O)c2ccc(N3CCN(C(=O)c4ccc(F)cc4)CC3)c(F)c2)cc1Br returned T cruzi repl 61*, Calb FLC -3, NLRP3 yeast inh 11, Beta apoptosis 14, CSC inhib 66 and Mdm2 MdmX PPI 20.
Screening Cc1c(C)n(CCCN(C)C)c2ncnc(NC3CCCCC3)c12 returned T cruzi repl 56*, Calb FLC 0, NLRP3 yeast inh 1, Beta apoptosis -4, CSC inhib 31 and Mdm2 MdmX PPI 18.
`COc1ccc(S(=O)(=O)Nc2ccc(O)c3ccccc23)cc1` gave T cruzi repl -26, Calb FLC -20, NLRP3 yeast inh 27, Beta apoptosis 124* and Mdm2 MdmX PPI 47.
`CCOC(=O)C(C)n1nc(/C=C/c2ccccc2)ccc1=O` (stereo not given) gave T cruzi repl 9, Calb FLC 5, NLRP3 yeast inh -18, Beta apoptosis 1 and Mdm2 MdmX PPI 23.
Cc1ccc([N+](=O)[O-])c2cccnc12 was read as T cruzi repl -7, Calb FLC -4, NLRP3 yeast inh -21, Beta apoptosis -4, CSC inhib -10 and Mdm2 MdmX PPI 15.
Screening O=C(Nc1ccccc1F)c1ccc2ncsc2c1 returned T cruzi repl 4, Calb FLC 105*, NLRP3 yeast inh 23 and Mdm2 MdmX PPI -8.
For CC(C)N1C(=O)c2ccccc2C1C(=O)NCCc1ccccc1 (stereo not given) the results were T cruzi repl -8, Calb FLC -6, NLRP3 yeast inh 6, Beta apoptosis -4, CSC inhib -16 and Mdm2 MdmX PPI 8.
Screening CN1/C(=C\C(=O)C(F)F)C(C)(C)c2ccccc21 returned T cruzi repl -8, NLRP3 yeast inh 2, Beta apoptosis -3, CSC inhib 11 and Mdm2 MdmX PPI 8.
`COCCSc1nnc(NC(=O)C2CC(=O)N(c3ccc(C)cc3)C2)s1` (stereo not given) gave T cruzi repl -13, Calb FLC 99*, NLRP3 yeast inh 18, Beta apoptosis -7, CSC inhib -22 and Mdm2 MdmX PPI 17.
CCn1c(SCC(=O)OC)nnc1-c1ccc(C)cc1 was read as T cruzi repl -4, Calb FLC 5, NLRP3 yeast inh -1, Beta apoptosis -2, CSC inhib -6 and Mdm2 MdmX PPI 15.
`Cc1ccc2nc(N(CCCN(C)C)C(=O)c3ccc(S(=O)(=O)N4CCOCC4)cc3)sc2c1` gave T cruzi repl 60*, Calb FLC -1, NLRP3 yeast inh 8, Beta apoptosis 5, CSC inhib 0 and Mdm2 MdmX PPI 24.
Screening O=c1cccccc1NCc1ccccc1 returned T cruzi repl 0, Calb FLC 14, NLRP3 yeast inh 9, Beta apoptosis -8, CSC inhib -4 and Mdm2 MdmX PPI 3.
`O=[N+]([O-])c1cccc(C=Nc2cccc3ccccc23)c1O` gave T cruzi repl 12, Calb FLC 101*, NLRP3 yeast inh 32, Beta apoptosis 6, CSC inhib 23 and Mdm2 MdmX PPI 35.
For Cc1ccc(NS(=O)(=O)c2ccc(NC(=O)CN(c3cc([N+](=O)[O-])ccc3C)S(C)(=O)=O)cc2)c(C)c1 the results were T cruzi repl 51, Calb FLC 11, NLRP3 yeast inh 6, Beta apoptosis 106*, CSC inhib -5 and Mdm2 MdmX PPI 37.
Screening COc1cccc(Oc2ccc(C(F)(F)F)cc2NC(=O)CCc2nc3ccccc3c(=O)[nH]2)c1 returned T cruzi repl 7, Calb FLC -9, NLRP3 yeast inh -60, CSC inhib 46 and Mdm2 MdmX PPI 39.
Nc1ccc(-c2cc(-c3cccc(N)c3)nc(-c3ccccc3)n2)cc1 was read as T cruzi repl 41, Calb FLC -11, NLRP3 yeast inh 13, Beta apoptosis -9, CSC inhib 84* and Mdm2 MdmX PPI -18.
Cc1cc(C)c2nc(N(CCCN(C)C)C(=O)c3ccc(S(=O)(=O)N4CC(C)OC(C)C4)cc3)sc2c1 (stereo not given) was read as T cruzi repl 59*, Calb FLC -5, NLRP3 yeast inh 19, CSC inhib 0 and Mdm2 MdmX PPI 31.
